From ChEMBL document CHEMBL1122000 (J Med Chem, 1982)

Legend:
[1] = tested on: Rattus norvegicus; assay: (§1) Antagonistic potency of compound after subcutaneous administration in rats; format: functional
[2] = organism: Rattus norvegicus; assay: Duration of action of compound was determined at the AD99 dose level in rats; format: functional
In short: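 Rats, 10 per dose level; bases in saline vehicle given sc. Antagonism was followed in the hot-water tail-flick test at the AD99 dose, which was extrapolated from AD50 values. Duration of action is given in hours.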

[3] = biological target: T1, Opioid receptor (Rattus norvegicus, UniProt P33533+P34975+P33535); assay: Inhibition of stereospecific [3H]diprenorphine binding to opioid receptors of rat brain homogenates by 50% in the absence of Na
[4] = organism: Mus musculus; assay: Concentration required for antagonistic activity of normorphine in the mouse vas deferens at the dose ratio of 2.; format: functional
[5] = biological target: T1, Opioid receptor; assay: Inhibition of stereospecific [3H]diprenorphine binding to opioid receptors of rat brain homogenates by 50% in the presence of Na
[6] = Partition coefficient (logP); format: physicochemical; details: octanol/water
[7] = tested on: Rattus norvegicus; assay: as §1; format: functional; remark: listed apart in the source
In short: (§2)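 Rats, 10 animals per dose level. Drugs were given as bases in saline vehicle, sc or orally. Antagonist activity was read in the hot-water tail-flick test. AD50 values were reported with limits.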

[8] = In vitro narcotic agonist potency of compound as ratio to normorphine (=1) was assessed in mouse vas deferens; format: functional
[9] = organism: Mus musculus; assay: Concentration required for antagonistic activity of Met-enkephalin in the mouse vas deferens at the dose ratio of 2.; format: functional
[10] = tested on: Rattus norvegicus; assay: Antagonistic potency of compound after oral administration in rats; format: functional; in short: as §2
[11] = organism: Mus musculus; assay: Concentration required for antagonistic activity of Met-enkephalin in the mouse vas deferens at the dose ratio of 2; format: functional

| SMILES | AD99 [1] [mg/kg] | Duration [2] [h] | IC50 [3] [µM] | Concentration [4] [ng/mL] | IC50 [5] [µM] | logP ([6]; read-out: logP) | AD50 [7] [mg/kg] | Potency ratio [8] | Concentration [9] [ng/mL] | AD50 [10] [mg/kg] | logP [6] | Concentration [11] [ng/mL] |
| --- | --- | --- | --- | --- | --- | --- | --- | --- | --- | --- | --- | --- |
| CCO[C@@]12CCC(=O)[C@@H]3Oc4c(O)ccc5c4[C@@]31CCN(CC1CC1)C2C5 | 0.14 | 4 | 0.008 | 0.07 | 0.0038 | 3.58 | 0.005 | <0.12 | 4.1 | 1.5 | – | – |
| O=C1CC[C@@]2(O)[C@H]3Cc4ccc(O)c5c4[C@@]2(CCN3CC2CC2)[C@H]1O5 [NALTREXONE] | 0.05 | 5 | – | 0.165 | – | – | 0.009 | – | 9 | 1.35 | 3.047 | – |
| C=CCN1CC[C@]23c4c5ccc(O)c4O[C@H]2C(=O)CC[C@@]3(O)[C@H]1C5 [NALOXONE] | 0.1 | 3 | – | 0.51 | – | 1.91 | 0.023 | – | 10.1 | 13 | – | – |
| CO[C@@]12CCC(=O)[C@@H]3Oc4c(O)ccc5c4[C@@]31CCN(CC1CC1)[C@@H]2C5 | 0.25 | 8 | 0.018 | 0.26 | 0.016 | 3.05 | 0.019 | <0.063 | 11.5 | 4.4 | – | – |
| C=CCN1CC[C@]23c4c5ccc(O)c4O[C@H]2C(=O)CC[C@@]3(OCC)C1C5 | 0.14 | 6 | – | 0.33 | – | 3.05 | 0.034 | – | 7.9 | 3.8 | – | – |
| C=CCN1CC[C@]23c4c5ccc(O)c4O[C@H]2C(=O)CC[C@@]3(OC)C1C5 | 0.15 | 4 | – | 0.46 | – | 2.52 | 0.041 | – | – | >30 | – | 7.3 |
